The values that follow come from ChEMBL document CHEMBL3352597, “Heck products of parthenolide and melampomagnolide-B as anticancer modulators that modify cell cycle progression” (Eur J Med Chem, 2014).

In this experiment the test system is Oocyte. Description: Induction of immature stage VI Xenopus oocyte maturation assessed as stimulation of progesterone-mediated maturation measured as germinal vesicle (nuclear) breakdown at 100 uM after overnight incubation. Format: functional, cell-based. Summed up: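 Oocytes (20 per well) pre-treated overnight with compound (100 μM final, DMSO) or DMSO vehicle, then stimulated with 2 μg/ml progesterone. GVBD (animal-pole white spot) scored at the time 50% of DMSO controls reach GVBD. Rate relative to control: 1.0 means no difference, above 1.0 acceleration, below 1.0 delay, 0.0 no maturation. Differences over 20% followed up.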

The source made the active and inactive calls. The rule behind the calls is not given here.

`C[C@@]12CC/C=C(/CO)CC[C@@H]3/C(=C\c4cccc(C(F)(F)F)c4)C(=O)O[C@@H]3[C@@H]1O2`: the outcome was Active. The result for `C[C@@]12CC/C=C(/CO)CC[C@@H]3/C(=C\c4cccs4)C(=O)O[C@@H]3[C@@H]1O2` reads “Active”.
